pIC50, pKi: −log10 of the molar value. Activity calls are given as the source filed them. The calls are words filed in the database; no cut-off is given here.
Assays:
[1] = target: Calcitonin gene-related peptide type 1 receptor (Homo sapiens, UniProt O60894+Q16602); test: Displacement of [125I]CGRP from CGRP receptor in human SK-N-MC cell membrane after 2 hrs; type: cell membranes
Cytochrome P450 3A4 [2] = target: T1, Cytochrome P450 3A4 (Homo sapiens, UniProt P08684); test: Inhibition of human recombinant CYP3A4 expressed in baculo-virus infected insect microsomes using 7-benzyloxy-4-trifluoromethylcoumarin as substrate after 20 mins by fluorescence detection assay; type: ADME, Microsome
Cytochrome P450 3A4 [3] = target: T1, Cytochrome P450 3A4; test: Inhibition of human recombinant CYP3A4 expressed in baculo-virus infected insect microsomes using benzyloxyresorufin as substrate after 45 mins by fluorescence detection assay; type: ADME, Microsome
[4] = Cardiovascular toxicity in human coronary arteries assessed as induction of vasoconstriction after 30 mins; set-up: species or system Coronary artery; details: for Activity: 0.5 h; for EC50 at 30 min: human coronary arteries
In short: (§1)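 Ex vivo human arteries in tissue baths; test agent applied up to 10 µM and contraction recorded. Serotonin (10 µM) added to each bath at session end as the reference for maximal vessel contractility; contraction expressed as percent of serotonin maximum.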

[5] = Cardiovascular toxicity in human coronary arteries assessed as induction of vasoconstriction after 30 mins relative to serotonin; set-up: species or system Coronary artery; in short: as §1
Callithrix jacchus [6] = test: Antimigraine activity in sc dosed marmosets assessed as inhibition of CGRP-induced increase in facial blood flow administered 30 mins post CGRP-challenge measured up to 105 mins by laser doppler flowmetry; type: functional, organism-based
In short: (§2)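 Anesthetized marmosets; facial blood flow raised by iv hαCGRP (10 µg/kg) at 45 min intervals (-30, 15, 60, 105 min). Antagonist given sc at 0 min (dose range 0.3–1 mg/kg). CGRP-induced changes in facial blood flow read by laser Doppler flowmetry.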

[7] = Cardiovascular toxicity in human coronary arteries assessed as induction of vasoconstriction up to 10 uM after 30 mins; set-up: species or system Coronary artery; details: 0.5 h; in short: as §1
Callithrix jacchus [8] = test: Antimigraine activity in marmosets assessed as inhibition of CGRP-induced increase in facial blood flow at 1 mg/kg, sc administered 30 mins post CGRP-challenge measured up to 105 mins by laser doppler flowmetry; type: functional, organism-based; set-up: dose 1 mg/kg; in short: as §2

Calcitonin gene-related peptide type 1 receptor, sequence (Q16602 whole entry, one chain of several): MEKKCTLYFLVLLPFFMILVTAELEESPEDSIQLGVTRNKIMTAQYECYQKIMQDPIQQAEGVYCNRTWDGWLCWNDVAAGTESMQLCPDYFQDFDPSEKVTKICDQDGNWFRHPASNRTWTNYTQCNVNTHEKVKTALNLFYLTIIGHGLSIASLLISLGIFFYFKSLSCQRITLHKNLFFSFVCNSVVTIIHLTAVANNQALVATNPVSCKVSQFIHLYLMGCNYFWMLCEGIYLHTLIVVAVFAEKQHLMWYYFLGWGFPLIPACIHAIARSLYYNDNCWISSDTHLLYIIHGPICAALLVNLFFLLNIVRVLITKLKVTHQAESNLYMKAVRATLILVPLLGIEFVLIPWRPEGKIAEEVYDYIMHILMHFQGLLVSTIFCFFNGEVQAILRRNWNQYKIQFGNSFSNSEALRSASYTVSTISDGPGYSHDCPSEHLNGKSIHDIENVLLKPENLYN
T1 sequence (P08684 whole entry): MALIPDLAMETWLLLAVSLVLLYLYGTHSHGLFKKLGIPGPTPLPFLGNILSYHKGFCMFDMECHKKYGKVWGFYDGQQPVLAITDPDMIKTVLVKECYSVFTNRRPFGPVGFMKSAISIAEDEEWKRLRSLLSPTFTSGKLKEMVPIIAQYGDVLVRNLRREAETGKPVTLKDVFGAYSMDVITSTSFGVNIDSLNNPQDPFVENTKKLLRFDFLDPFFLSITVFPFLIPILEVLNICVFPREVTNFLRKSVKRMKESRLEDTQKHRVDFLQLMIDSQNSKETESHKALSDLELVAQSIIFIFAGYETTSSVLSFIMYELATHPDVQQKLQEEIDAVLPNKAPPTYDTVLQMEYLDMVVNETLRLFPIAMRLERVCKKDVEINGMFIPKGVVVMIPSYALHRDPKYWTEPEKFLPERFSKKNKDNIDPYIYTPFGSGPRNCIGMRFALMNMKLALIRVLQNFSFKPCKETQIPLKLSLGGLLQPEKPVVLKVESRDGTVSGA

Compound `O=C(N[C@H](Cc1ccccc1)C(=O)N1CCC(N2CCCCC2)CC1)N1CCC(n2c(=O)[nH]c3ccccc32)CC1` has a pKi [1] of 6.52.

With `O=C(N[C@H](Cc1csc2ccccc12)C(=O)N1CCC(N2CCCCC2)CC1)N1CCC(n2c(=O)[nH]c3ccccc32)CC1` the pIC50 (Cytochrome P450 3A4 [2]) was 6.06, the pKi [1] was 9.26 and the pIC50 (Cytochrome P450 3A4 [3]) was 7.08.

Work on `O=C(N[C@H](Cc1ccc(O)cc1)C(=O)N1CCC(N2CCCCC2)CC1)N1CCC(n2c(=O)[nH]c3ccccc32)CC1` yielded a pKi [1] of 8.60 and a pIC50 (Cytochrome P450 3A4 [3]) of under 4.40.

Compound `NC(=O)CC[C@@H](NC(=O)N1CCC(n2c(=O)[nH]c3ccccc32)CC1)C(=O)N1CCC(N2CCCCC2)CC1` has a pKi [1] of under 6.00.

In the case of `O=C(N[C@@H](C(=O)N1CCC(N2CCCCC2)CC1)c1ccccc1)N1CCC(n2c(=O)[nH]c3ccccc32)CC1`, the pKi [1] was under 6.00.

Compound `Cc1nc2cc(C[C@@H](NC(=O)N3CCC(N4Cc5ccccc5NC4=O)CC3)C(=O)N3CCC(N4CCCCC4)CC3)ccc2[nH]1` has a pKi [1] of 7.55.

`CC(=O)Nc1ccc(C[C@@H](NC(=O)N2CCC(n3c(=O)[nH]c4ccccc43)CC2)C(=O)N2CCC(N3CCCCC3)CC2)cc1` gave a pKi [1] of 5.72.

`O=C(N[C@H](Cc1cccc2ccccc12)C(=O)N1CCC(N2CCCCC2)CC1)N1CCC(n2c(=O)[nH]c3ccccc32)CC1` showed a pKi [1] of 8.14 and a pIC50 (Cytochrome P450 3A4 [3]) of 7.52.

For `O=C(N[C@@H](Cc1cc(Br)c(O)c(Br)c1)C(=O)N1CCC(N2CCCCC2)CC1)N1CCC(n2c(=O)[nH]c3ccccc32)CC1`, the pKi [1] was under 6.00.

Work on `O=C(N[C@H](Cc1cc(Br)c(O)c(Br)c1)C(=O)N1CCC(N2CCCCC2)CC1)N1CCC(n2c(=O)[nH]c3ccccc32)CC1` yielded a pKi [1] of 9.19 and a pIC50 (Cytochrome P450 3A4 [3]) of 5.62.

`Cn1cc(C[C@@H](NC(=O)N2CCC(n3c(=O)[nH]c4ccccc43)CC2)C(=O)N2CCC(N3CCCCC3)CC2)c2ccccc21` showed a pKi [1] of 7.80 and a pIC50 (Cytochrome P450 3A4 [3]) of 7.00.

Work on `O=C(N[C@H](Cc1ccc2[nH]c(=O)oc2c1)C(=O)N1CCC(N2CCCCC2)CC1)N1CCC(N2Cc3ccccc3NC2=O)CC1` yielded a pKi [1] of 9.57 and a pIC50 (Cytochrome P450 3A4 [3]) of 4.52.

With `CNS(=O)(=O)Cc1ccc2[nH]cc(CCN(C)C)c2c1` the Activity [4] was “Dose-dependent effect”, the EC50 at 30 min [4] was 0.12 µM and the Emax at 0.5 h [5] was 48%.

In the case of `O=C(N[C@H](Cc1ccc2[nH]ncc2c1)C(=O)N1CCC(N2CCCCC2)CC1)N1CCC(N2Cc3ccccc3NC2=O)CC1`, the inhibition (Callithrix jacchus [6]) was “Dose-dependent effect” and the Activity [7] was “Non-toxic”.

`COc1ccc(C[C@@H](NC(=O)N2CCC(n3c(=O)[nH]c4ccccc43)CC2)C(=O)N2CCC(N3CCCCC3)CC2)cc1` showed a pKi [1] of 5.85.

`O=C(N[C@H](Cc1ccc2nn[nH]c2c1)C(=O)N1CCC(N2CCCCC2)CC1)N1CCC(N2Cc3ccccc3NC2=O)CC1` gave a pKi [1] of 9.26 and a pIC50 (Cytochrome P450 3A4 [3]) of 4.64.

With `O=C(N[C@@H](Cc1ccc2[nH]ncc2c1)C(=O)N1CCC(N2CCCCC2)CC1)N1CCC(N2Cc3ccccc3NC2=O)CC1` the inhibition (Callithrix jacchus [8]) was “inactive” and the pIC50 (Cytochrome P450 3A4 [3]) was 5.14.

With `O=C(N[C@H](CCc1ccccc1)C(=O)N1CCC(N2CCCCC2)CC1)N1CCC(n2c(=O)[nH]c3ccccc32)CC1` the pKi [1] was under 6.00.

In the case of `O=C(NC(Cc1ccc2[nH]ncc2c1)C(=O)N1CCC(N2CCCCC2)CC1)N1CCC(n2c(=O)[nH]c3ccccc32)CC1` (racemic), the pKi [1] was 7.17, the Activity [7] was “Non-toxic” and the pIC50 (Cytochrome P450 3A4 [3]) was 4.77.

For `O=C(N[C@H](Cc1ccc(-c2ccccc2)cc1)C(=O)N1CCC(N2CCCCC2)CC1)N1CCC(n2c(=O)[nH]c3ccccc32)CC1`, the pKi [1] was 6.60 and the pIC50 (Cytochrome P450 3A4 [3]) was 5.89.

In the case of `CN(C)CCc1c[nH]c2ccc(C[C@H]3COC(=O)N3)cc12` [ZOLMITRIPTAN], the Activity [4] was “Dose-dependent effect”, the EC50 at 30 min [4] was 0.04 µM and the Emax at 0.5 h [5] was 39%.

With `CC(C)C[C@@H](NC(=O)N1CCC(n2c(=O)[nH]c3ccccc32)CC1)C(=O)N1CCC(N2CCCCC2)CC1` the pKi [1] was 5.62 and the pIC50 (Cytochrome P450 3A4 [3]) was 4.80.

In the case of `Nc1ccc(C[C@@H](NC(=O)N2CCC(n3c(=O)[nH]c4ccccc43)CC2)C(=O)N2CCC(N3CCCCC3)CC2)cc1`, the pKi [1] was 6.12.

For `O=C(NC(Cc1ccc2[nH]ccc2c1)C(=O)N1CCC(N2CCCCC2)CC1)N1CCC(n2c(=O)[nH]c3ccccc32)CC1` (racemic), the pKi [1] was 7.49 and the pIC50 (Cytochrome P450 3A4 [3]) was 5.60.

Work on `O=C(N[C@H](Cc1c[nH]c2ccccc12)C(=O)N1CCC(N2CCCCC2)CC1)N1CCC(n2c(=O)[nH]c3ccccc32)CC1` yielded a pKi [1] of 7.08 and a pIC50 (Cytochrome P450 3A4 [3]) of under 4.40.

For `O=C(N[C@H](CCc1ccc(O)cc1)C(=O)N1CCC(N2CCCCC2)CC1)N1CCC(n2c(=O)[nH]c3ccccc32)CC1`, the pKi [1] was 5.68.

Work on `O=C(N[C@H](Cc1ccc2ccccc2c1)C(=O)N1CCC(N2CCCCC2)CC1)N1CCC(n2c(=O)[nH]c3ccccc32)CC1` yielded a pKi [1] of 6.64 and a pIC50 (Cytochrome P450 3A4 [3]) of 7.52.

With `O=C(O)CC[C@@H](NC(=O)N1CCC(n2c(=O)[nH]c3ccccc32)CC1)C(=O)N1CCC(N2CCCCC2)CC1` the pKi [1] was under 6.00.

Compound `O=C1Cc2cc(C[C@@H](NC(=O)N3CCC(N4Cc5ccccc5NC4=O)CC3)C(=O)N3CCC(N4CCCCC4)CC3)ccc2N1` has a pKi [1] of 9.19 and a pIC50 (Cytochrome P450 3A4 [3]) of 4.96.
